# From ChEMBL document CHEMBL1159387, “Absolute stereostructures of new arborinane-type triterpenoids and inhibitors of nitric oxide production from Rubia yunnanensis” (J Nat Prod, 2003)
# Legend:
# Macrophage [1] = experiment: Inhibition of nitric oxide production in lipopolysaccharide-activated ddY mouse macrophages at 3 uM relative to control; assay type: functional
# Method in brief: (§1)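 Peritoneal macrophages from male ddY mice given 4% thioglycolate i.p. 4 days earlier, plated at 5 × 10^5 cells/well in RPMI 1640 with 5% FCS, 1 h at 37 °C; adherent cells (>95% macrophages) then cultured 20 h with 10 µg/mL LPS plus compound (1-100 µM, DMSO final 0.5%). Nitrite in medium measured by Griess reagent; % inhibition versus LPS-only control, IC50 read graphically, N = 4.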
# Macrophage [2] = experiment: Inhibition of nitric oxide production in lipopolysaccharide-activated ddY mouse macrophages at 10 uM relative to control; assay type: functional; method in brief: as §1
# Macrophage [3] = experiment: Inhibition of nitric oxide production in lipopolysaccharide-activated ddY mouse macrophages at 30 uM relative to control; assay type: functional; method in brief: as §1
# Macrophage [4] = experiment: Inhibition of nitric oxide production in lipopolysaccharide-activated ddY mouse macrophages at 100 uM relative to control; assay type: functional; method in brief: as §1
# [5] = Toxicity in lipopolysaccharide-activated ddY mouse macrophages at 100 uM by MTT method; assay type: cell-based; settings: macrophage
# Method in brief: (§2)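 Peritoneal exudate cells from male ddY mice given 4% thioglycolate i.p. 4 days earlier, plated at 5 × 10^5 cells/well in RPMI 1640 with 5% FCS, 1 h at 37 °C. Non-adherent cells washed off. Adherent macrophages exposed to 10 µg/mL LPS plus compound (DMSO, final 0.5%) for 20 h. MTT added for 4 h, formazan dissolved in 2-propanol/0.04 M HCl, read at 570 nm (ref 655 nm). N=4.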
# Macrophage [6] = experiment: Inhibition of nitric oxide production in lipopolysaccharide-activated ddY mouse macrophages at 1 uM relative to control; assay type: functional; method in brief: as §1
# [7] = Toxicity in lipopolysaccharide-activated ddY mouse macrophages by MTT method; assay type: cell-based; settings: macrophage
# Method in brief: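 Thioglycolate-elicited ddY mouse peritoneal macrophages were treated for 20 h with 10 µg/mL LPS plus compound (1-100 µM, 0.5% DMSO final). MTT (5 mg/mL in PBS) was then added for 4 h, and formazan was dissolved in 2-propanol with 0.04 M HCl. Absorbance was read at 570 nm (reference 655 nm), N = 4.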
# [8] = Toxicity in lipopolysaccharide-activated ddY mouse macrophages at 30 uM by MTT method; assay type: cell-based; settings: macrophage; method in brief: as §2
# [9] = Inhibition of NOS; method in brief: as §1
Compound,inhibition at 3 µM (Macrophage [1]),inhibition at 10 µM (Macrophage [2]),inhibition at 30 µM (Macrophage [3]),inhibition at 100 µM (Macrophage [4]),Activity [5],inhibition at 1 µM (Macrophage [6]),Activity [7],Activity [8],IC50 [9]
Cc1c(O)cc2c(c1O)C(=O)c1ccc(O)cc1C2=O,7.9%,37.5%,99.5%,99.6%,Toxic,4.9%,,,
CC(=O)OC[C@@]12CC[C@@]3(C)[C@H]4C(=CC[C@]3(C)[C@H]1[C@H](OC(C)=O)C[C@H]2C(C)C)[C@@]1(C)CC[C@H](OC(C)=O)C(C)(C)[C@@H]1C[C@@H]4OC(C)=O,10.6%,-1.2%,0%,6.6%,,5.3%,,,
CC(=O)OC[C@@]12CC[C@@]3(C)[C@H]4C(=CC[C@]3(C)[C@H]1[C@H](O)C[C@H]2C(C)C)[C@@]1(C)C[C@@H](O)C(=O)C(C)(C)[C@@H]1C[C@@H]4O,-1.5%,0%,-5.8%,15.4%,,-1.1%,,,
CC(=O)OC[C@@]12CC[C@@]3(C)[C@H]4C(=CC[C@]3(C)[C@H]1[C@H](O)C[C@H]2C(C)C)[C@@]1(C)CC[C@H](O)C(C)(C)[C@@H]1C[C@@H]4O,11.1%,4.7%,-7.4%,25.5%,Toxic,5.2%,,,
CC(C)[C@@H]1C[C@@H](O)[C@H]2[C@@]1(CO)CC[C@@]1(C)[C@H]3C(=CC[C@]21C)[C@@]1(C)C[C@@H](O)C(=O)C(C)(C)[C@@H]1C[C@@H]3O,-10.3%,2.1%,1.8%,40.3%,,-9.6%,,,
CC(=O)OC[C@@]12CC[C@@]3(C)[C@H]4C(=CC[C@]3(C)[C@H]1[C@H](O)C[C@H]2C(C)C)[C@@]1(C)C[C@@H](O)[C@H](O)C(C)(C)[C@@H]1C[C@@H]4O,5.3%,4.3%,-11.1%,76.5%,,17%,Non-toxic,,
CC(=O)OC[C@@]12CC[C@@]3(C)[C@H]4C(=CC[C@]3(C)[C@H]1[C@H](OC(C)=O)C[C@H]2C(C)C)[C@@]1(C)C[C@@H](OC(C)=O)[C@H](OC(C)=O)C(C)(C)[C@@H]1C[C@@H]4OC(C)=O,9.5%,18.7%,25.5%,28.4%,,7.7%,,,
COc1cc(O)cc(OC)c1C(=O)O,9.3%,7.5%,7.2%,28%,,9.5%,,,
CC(=O)OC[C@@]12CC[C@@]3(C)[C@H]4C(=CC[C@]3(C)[C@H]1[C@H](O)C[C@H]2C(C)C)[C@@]1(C)C[C@@H](OC(C)=O)[C@H](O)C(C)(C)[C@@H]1C[C@@H]4O,21.3%,-12%,-7.9%,77.1%,,20.2%,Non-toxic,,
CC(=O)OC[C@@]12CC[C@@]3(C)[C@H]4C(=CC[C@]3(C)[C@H]1[C@H](OC(C)=O)C[C@H]2C(C)C)[C@@]1(C)C[C@@H](OC(C)=O)C(=O)C(C)(C)[C@@H]1C[C@@H]4OC(C)=O,7.3%,12.5%,18.7%,23%,,1.7%,,,
COc1cc(C[C@@H](CO)[C@H](CO)Cc2ccc(O)c(OC)c2)ccc1O [(+)-SECOISOLARICIRESINOL],-7.3%,6.5%,0.9%,-12.5%,,5.9%,,,
COc1cc([C@H]2c3cc(O)c(OC)cc3C[C@@H](CO)[C@@H]2CO)ccc1O [ISOLARICIRESINOL],-0.6%,0.6%,5.1%,7.5%,,-0.2%,,,
COc1cc(C[C@H]2CO[C@H](c3ccc(O)c(OC)c3)[C@H]2CO)ccc1O [LARICIRESINOL],3%,5.5%,-8.2%,11.9%,,4%,,,
CC(=O)O[C@@H]1C[C@]2(C)C3=CC[C@]4(C)[C@H]5[C@@H]6C[C@@H](C(C)C)[C@@]5(CC[C@@]4(C)[C@@H]3[C@@H](O)C[C@H]2C(C)(C)[C@H]1O[C@@H]1O[C@H](CO)[C@@H](O)[C@H](O)[C@H]1O)CO6 [RUBIANOSIDE I],-0.3%,-8%,1.5%,-3.2%,,5.1%,,,
CC(C)[C@@H]1C[C@@H](O)[C@H]2[C@@]1(CO)CC[C@@]1(C)[C@H]3C(=CC[C@]21C)[C@@]1(C)CC[C@H](O)C(C)(C)[C@@H]1C[C@@H]3O [RUBIARBONOL A],4.2%,-4.2%,2.9%,86.3%,Toxic,6.3%,,Toxic,
CC(C)[C@@H]1C[C@@H](O)[C@H]2[C@@]1(CO)CC[C@@]1(C)[C@H]3C(=CC[C@]21C)[C@@]1(C)C[C@@H](O)[C@H](O)C(C)(C)[C@@H]1C[C@@H]3O [RUBIARBONOL F],7.9%,15.4%,22%,60.4%,Toxic,9.6%,,,
CC(C)[C@@H]1C[C@@H](O)[C@H]2[C@@]1(CO)CC[C@@]1(C)[C@H]3C(=CC[C@]21C)[C@@]1(C)CCC(=O)C(C)(C)[C@@H]1C[C@@H]3O [RUBIARBONONE B],-9.7%,-13.7%,16.9%,19.7%,,4.3%,,,
CC(=O)OC[C@@]12CC[C@@]3(C)[C@H]4C(=CC[C@]3(C)[C@H]1[C@H](O)C[C@H]2C(C)C)[C@@]1(C)CCC(=O)C(C)(C)[C@@H]1C[C@@H]4O [RUBIARBONONE C],3.7%,-2.3%,8%,90.3%,Toxic,-2.1%,,,
CNC(=N)NCCC[C@H](N)C(=O)O [TILARGININE],10.3%,15%,34.1%,63.1%,,5.9%,,,57 µM
COc1cc(C(=O)O)ccc1O [VANILLIC ACID],16.2%,8.2%,-3.6%,5.9%,,5.9%,,,
